Experimental data from ChEMBL document CHEMBL2331528, “Design and synthesis of bicyclic pyrazinone and pyrimidinone amides as potent TF-FVIIa inhibitors” (Bioorg Med Chem Lett, 2013).

What was measured:
Prothrombin = Prothrombin (Homo sapiens, UniProt P00734); assay: Inhibition of thrombin (unknown origin) by chromogenic substrate assay
Outline: (§1)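 Ki from chromogenic substrate assays at 25 °C; n = 2.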

[1] = molecular target: Coagulation factor VII/tissue factor (Homo sapiens, UniProt P08709); assay: Inhibition of tissue factor-factor 7a (unknown origin) interaction by chromogenic substrate assay; format: protein-complex assay; outline: as §1
Chain of Coagulation factor VII/tissue factor (P08709 61-212 limits assumed): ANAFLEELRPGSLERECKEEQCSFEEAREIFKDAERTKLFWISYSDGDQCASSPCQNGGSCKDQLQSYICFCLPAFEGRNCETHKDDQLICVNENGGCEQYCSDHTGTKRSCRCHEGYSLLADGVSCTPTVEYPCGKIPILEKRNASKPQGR
Chain of Coagulation factor VII/tissue factor (P08709 213-466 limits assumed): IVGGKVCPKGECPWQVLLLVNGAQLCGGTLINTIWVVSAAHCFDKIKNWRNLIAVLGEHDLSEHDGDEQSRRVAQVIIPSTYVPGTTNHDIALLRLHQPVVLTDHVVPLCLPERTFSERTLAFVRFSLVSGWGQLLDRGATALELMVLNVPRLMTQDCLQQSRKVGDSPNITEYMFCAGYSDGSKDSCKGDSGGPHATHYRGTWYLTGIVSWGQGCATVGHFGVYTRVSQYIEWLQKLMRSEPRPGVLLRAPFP
Chain of Coagulation factor VII/tissue factor (P13726 33-295 partner limits assumed): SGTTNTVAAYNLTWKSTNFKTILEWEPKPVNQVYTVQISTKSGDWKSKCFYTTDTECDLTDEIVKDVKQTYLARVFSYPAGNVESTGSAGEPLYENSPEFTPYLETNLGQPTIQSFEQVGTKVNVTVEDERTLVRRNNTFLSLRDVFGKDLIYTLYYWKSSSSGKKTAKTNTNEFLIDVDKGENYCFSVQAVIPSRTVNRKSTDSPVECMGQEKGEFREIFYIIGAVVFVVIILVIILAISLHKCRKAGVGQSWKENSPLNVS

Coagulation factor X = Coagulation factor X (Homo sapiens, UniProt P00742); assay: Inhibition of factor-10a (unknown origin) by chromogenic substrate assay; outline: as §1
Chain of Coagulation factor X (P00742 41-179 limits assumed): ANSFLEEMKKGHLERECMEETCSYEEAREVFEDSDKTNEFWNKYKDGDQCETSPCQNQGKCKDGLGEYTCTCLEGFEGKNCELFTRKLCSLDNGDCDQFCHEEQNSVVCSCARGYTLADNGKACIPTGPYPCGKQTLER
Chain of Coagulation factor X (P00742 235-488 limits assumed): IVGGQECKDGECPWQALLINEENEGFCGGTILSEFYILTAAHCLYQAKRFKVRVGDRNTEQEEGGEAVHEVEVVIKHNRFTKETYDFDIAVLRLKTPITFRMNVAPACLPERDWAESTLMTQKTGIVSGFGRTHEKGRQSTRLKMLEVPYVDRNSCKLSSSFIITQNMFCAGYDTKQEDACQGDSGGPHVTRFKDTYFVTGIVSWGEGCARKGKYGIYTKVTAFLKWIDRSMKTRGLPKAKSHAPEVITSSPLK

Homo sapiens [2] = organism: Homo sapiens; assay: Selectivity ratio of Ki for thrombin (unknown origin) to Ki for tissue factor-factor 7a (unknown origin) interaction
Homo sapiens [3] = organism: Homo sapiens; assay: Selectivity ratio of Ki for factor-11a (unknown origin) to Ki for tissue factor-factor 7a (unknown origin) interaction
Plasma [4] = assay: Fraction unbound in human plasma; format: ADME, cell-free
Plasma [5] = assay: Anticoagulant activity in factor 7 deficient human plasma assessed as concentration required to prothrombin time; format: functional
Homo sapiens [6] = organism: Homo sapiens; assay: Selectivity ratio of Ki for trypsin (unknown origin) to Ki for tissue factor-factor 7a (unknown origin) interaction
Homo sapiens [7] = organism: Homo sapiens; assay: Selectivity ratio of Ki for plasma kallikrein (unknown origin) to Ki for tissue factor-factor 7a (unknown origin) interaction
Homo sapiens [8] = organism: Homo sapiens; assay: Selectivity ratio of Ki for factor-9a (unknown origin) to Ki for tissue factor-factor 7a (unknown origin) interaction
Homo sapiens [9] = organism: Homo sapiens; assay: Selectivity ratio of Ki for factor-10a (unknown origin) to Ki for tissue factor-factor 7a (unknown origin) interaction

| SMILES | Ki (Prothrombin) [nM] | Ki [1] [nM] | Ki (Coagulation factor X) [nM] | other results |
| --- | --- | --- | --- | --- |
| CNC(=O)[C@]1(C)C[C@@H](C(=O)NCc2ccc(C(=N)N)cc2)n2c1c(Cl)nc(NC1CCC1)c2=O | > 15000 | 2100 | 1100 | – |
| Cc1ccc(CNc2nc(Cl)c3n(c2=O)[C@H](C(=O)NCc2ccc(C(=N)N)cc2)CC3(C)C)o1 | – | 190 | – | – |
| CCCNc1cnc2n(c1=O)[C@H](C(=O)NCc1ccc(C(=N)N)cc1)CC2(CCC)CCC | 1200 | 620 | 3600 | – |
| CCCNc1cnc2n(c1=O)[C@H](C(=O)NCc1ccc(C(=N)N)cc1)CC2(C)C | 1800 | 290 | > 15000 | – |
| CC1(C)C[C@@H](C(=O)NCc2ccc(C(=N)N)cc2)n2c1c(Cl)nc(NC1(CO)CCCC1)c2=O | 380 | 70 | > 15000 | – |
| CCC1(CC)C[C@@H](C(=O)NCc2ccc3c(N)nccc3c2)n2c1c(Cl)nc(NC1CCC1)c2=O | – | 360 | – | – |
| CCCNc1cnc2n(c1=O)[C@H](C(=O)NCc1ccc(C(=N)N)cc1)CC2 | 150 | 186 | > 15000 | – |
| CC1(C)C[C@@H](C(=O)NCc2ccc(C(=N)N)cc2)n2c1c(Cl)nc(NC1CCCC1)c2=O | 160 | 60 | > 15000 | – |
| CCCNc1cnc2n(c1=O)[C@H](C(=O)NCc1ccc(C(=N)N)cc1)C[C@@]2(C)CC | 2100 | 150 | > 15000 | – |
| CC1(C)C[C@@H](C(=O)NCc2ccc(C(=N)N)cc2)n2c1c(Cl)nc(NCC1CCCCC1)c2=O | 220 | 76 | > 15000 | – |
| N=C(N)c1ccc(CNC(=O)[C@@H]2CC3(CCCC3)c3c(Cl)nc(NC4CCC4)c(=O)n32)cc1 | 78 | 99 | > 15000 | – |
| CC(Nc1nc(Cl)c2n(c1=O)[C@H](C(=O)NCc1ccc(C(=N)N)cc1)CC2(C)C)C(C)(C)C (stereo partly specified) | – | 84 | – | – |
| COCC(C)Nc1nc(Cl)c2n(c1=O)[C@H](C(=O)NCc1ccc(C(=N)N)cc1)CC2(C)C (stereo partly specified) | – | 130 | – | – |
| CC(C)(C)OC(=O)CNc1nc(Cl)c2n(c1=O)[C@H](C(=O)NCc1ccc(C(=N)N)cc1)CC2(C)C | 32 | 132 | – | – |
| C[C@@]1(C(=O)NCc2ccccc2)C[C@@H](C(=O)NCc2ccc(C(=N)N)cc2)n2c1c(Cl)nc(NC1CCC1)c2=O | > 15000 | 560 | 3700 | – |
| CCC1(CC)C[C@@H](C(=O)NCc2ccc3c(N)noc3c2)n2c1c(Cl)nc(NC1CCC1)c2=O | – | 1900 | – | – |
| CC(C)(C)Nc1nc(Cl)c2n(c1=O)[C@H](C(=O)NCc1ccc(C(=N)N)cc1)CC2(C)C | 220 | 68 | 2800 | – |
| C[C@@]1(CO)C[C@@H](C(=O)NCc2ccc(C(=N)N)cc2)n2c1c(Cl)nc(NC1CCC1)c2=O | > 15000 | 72 | > 15000 | – |
| CCCNc1cnc2n(c1=O)[C@H](C(=O)NCc1ccc(C(=N)N)cc1)CC2(CC)CC | 5200 | 75 | 12000 | – |
| CCC1(CC)C[C@@H](C(=O)NCc2ccc(CN)cc2)n2c1c(Cl)nc(NC1CCC1)c2=O | – | 300 | – | – |

Stronger by Ki [1], values ahead:

| Ki (Prothrombin) [nM] | Ki [1] [nM] | Ki (Coagulation factor X) [nM] | SMILES | other results |
| --- | --- | --- | --- | --- |
| 220 | 43 | > 15000 | CC(C)CNc1nc(Cl)c2n(c1=O)[C@H](C(=O)NCc1ccc(C(=N)N)cc1)CC2(C)C | – |
| 360 | 37 | > 15000 | CC1(C)C[C@@H](C(=O)NCc2ccc(C(=N)N)cc2)n2c1c(Cl)nc(NC1CC1)c2=O | – |
| 35 | 30 | > 15000 | N=C(N)c1ccc(CNC(=O)[C@@H]2CCc3c(Cl)nc(NC4CCC4)c(=O)n32)cc1 | – |
| 170 | 28 | 550 | CCCC1(CCC)C[C@@H](C(=O)NCc2ccc(C(=N)N)cc2)n2c1c(Cl)nc(NC1CCC1)c2=O | – |
| 230 | 24 | > 15000 | CNc1nc(Cl)c2n(c1=O)[C@H](C(=O)NCc1ccc(C(=N)N)cc1)CC2(C)C | – |
| 200 | 23 | > 15000 | CC1(C)C[C@@H](C(=O)NCc2ccc(C(=N)N)cc2)n2c1c(Cl)nc(NC1CCC1)c2=O | – |
| 36 | 23 | 1000 | CCC[C@]1(C)C[C@@H](C(=O)NCc2ccc(C(=N)N)cc2)n2c1c(Cl)nc(NC1CCC1)c2=O | – |
| 110 | 21 | 2200 | CCC[C@@]1(C)C[C@@H](C(=O)NCc2ccc(C(=N)N)cc2)n2c1c(Cl)nc(NC1CCC1)c2=O | – |
| 260 | 19 | > 15000 | CCNc1nc(Cl)c2n(c1=O)[C@H](C(=O)NCc1ccc(C(=N)N)cc1)CC2(C)C | – |
| 130 | 17 | > 15000 | CC(C)Nc1nc(Cl)c2n(c1=O)[C@H](C(=O)NCc1ccc(C(=N)N)cc1)CC2(C)C | – |
| 210 | 7.3 | 3300 | CCC1(CC)C[C@@H](C(=O)NCc2ccc(C(=N)N)cc2)n2c1c(Cl)nc(NC1CCC1)c2=O | Ratio Ki (Homo sapiens [2]): 30; Ratio Ki (Homo sapiens [3]): > 160; Cp(f) (Plasma [4]): 6.8%; Activity (Plasma [5]): 5.6 µM; Ratio Ki (Homo sapiens [6]): < 3; Ratio Ki (Homo sapiens [7]): < 3; Ratio Ki (Homo sapiens [8]): > 160; Ratio Ki (Homo sapiens [9]): > 160 |
| 220 | 5.8 | 650 | C=CC[C@]1(C)C[C@@H](C(=O)NCc2ccc(C(=N)N)cc2)n2c1c(Cl)nc(NC1CCC1)c2=O | – |
